Assay results published in ChEMBL document CHEMBL5696442, “Discovery of type II inhibitors of TGFβ-activated kinase 1 (TAK1) and mitogen-activated protein kinase kinase kinase kinase 2 (MAP4K2)” (J Med Chem, 2015).

What was measured:
[1] = target: Proto-oncogene tyrosine-protein kinase Src (Homo sapiens, UniProt P12931); test: Inhibition of SRC Lys1 labeling site in human A-375 cells at 5 uM by KiNativ Profiling analysis relative to control; format: cell-based
[2] = target: Calcium/calmodulin-dependent protein kinase type 1 (Homo sapiens) (UniProt Q14012); test: Inhibition of CaMK1alpha Lys1 labeling site harbouring LVAIKCIAK in human A-375 cells at 5 uM by KiNativ Profiling analysis relative to control; format: cell-based
Method in brief: (§1)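 Intact A375 melanoma cells were treated with compound at 5 or 0.5 μM, then lysed. Lysate kinases were labeled with a lysine-reactive ATP or ADP-biotin probe (KiNativ). Inhibition is read as protection of each kinase labeling site from probe labeling.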

[3] = target: Cyclin-dependent kinase 2 (Homo sapiens) (UniProt P24941); test: Inhibition of CDK2 Lys1 labeling site in human A-375 cells at 5 uM by KiNativ Profiling analysis relative to control; format: cell-based; method in brief: as §1
[4] = target: Ribosomal protein S6 kinase alpha-3 (Homo sapiens) (UniProt P51812); test: Inhibition of RSK2 domain2 Protein Kinase Domain in human A-375 cells at 5 uM by KiNativ Profiling analysis relative to control; format: cell-based
Method in brief: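 Live A375 melanoma cells treated with compound at 5 or 0.5 μM, then lysed. Lysate kinases were labeled with a lysine-reactive ATP or ADP-biotin probe. Inhibition was read as protection of labeling sites from the probe.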

[5] = target: Receptor tyrosine-protein kinase erbB-3 (Homo sapiens) (UniProt P21860); test: Inhibition of HER3/ErbB3 ACT labeling site in human A-375 cells at 0.5 uM by KiNativ Profiling analysis relative to control; format: cell-based
[6] = target: T1, Serine/threonine-protein kinase greatwall (Homo sapiens) (UniProt Q96GX5); test: Inhibition of MASTL ATP Loop labeling site in human A-375 cells at 0.5 uM by KiNativ Profiling analysis relative to control; format: cell-based
T1 sequence (whole entry): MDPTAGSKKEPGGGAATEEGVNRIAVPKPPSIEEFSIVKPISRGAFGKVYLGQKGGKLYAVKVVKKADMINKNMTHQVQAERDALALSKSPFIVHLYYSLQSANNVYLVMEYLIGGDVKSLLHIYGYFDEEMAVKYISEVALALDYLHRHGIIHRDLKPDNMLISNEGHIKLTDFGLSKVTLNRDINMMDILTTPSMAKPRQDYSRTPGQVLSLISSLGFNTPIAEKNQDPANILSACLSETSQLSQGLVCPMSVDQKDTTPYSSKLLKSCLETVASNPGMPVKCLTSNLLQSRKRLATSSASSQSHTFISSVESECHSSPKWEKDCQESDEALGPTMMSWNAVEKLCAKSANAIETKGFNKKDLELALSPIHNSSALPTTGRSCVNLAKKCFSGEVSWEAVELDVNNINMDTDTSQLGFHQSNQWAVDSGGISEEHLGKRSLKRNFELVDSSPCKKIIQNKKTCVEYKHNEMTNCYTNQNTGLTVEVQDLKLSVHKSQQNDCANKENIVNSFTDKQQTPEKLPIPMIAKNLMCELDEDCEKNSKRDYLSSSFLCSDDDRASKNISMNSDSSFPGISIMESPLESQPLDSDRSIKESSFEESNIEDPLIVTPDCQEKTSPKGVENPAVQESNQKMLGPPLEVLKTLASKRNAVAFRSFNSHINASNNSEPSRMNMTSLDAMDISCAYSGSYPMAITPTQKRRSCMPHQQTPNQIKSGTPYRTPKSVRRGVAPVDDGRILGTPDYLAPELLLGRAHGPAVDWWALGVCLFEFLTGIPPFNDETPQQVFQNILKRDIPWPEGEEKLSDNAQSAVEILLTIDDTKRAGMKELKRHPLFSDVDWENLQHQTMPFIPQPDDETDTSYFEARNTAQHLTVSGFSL

[7] = target: Phosphatidylinositol 3-kinase catalytic subunit type 3 (Homo sapiens) (UniProt Q8NEB9); test: Inhibition of PIK3C3 ATP labeling site in human A-375 cells at 0.5 uM by KiNativ Profiling analysis relative to control; format: cell-based
[8] = target: Serine/threonine-protein kinase WNK1 (Homo sapiens) (UniProt Q9H4A3); test: Inhibition of Wnk1 Lys2 labeling site in human A-375 cells at 0.5 uM by KiNativ Profiling analysis relative to control; format: cell-based
[9] = target: Cyclin-dependent kinase 2 (Homo sapiens) (UniProt P24941); test: Inhibition of CDK2 Lys2 labeling site in human A-375 cells at 0.05 uM by KiNativ Profiling analysis relative to control; format: cell-based
[10] = target: T2, Ephrin type-B receptor 4 (Homo sapiens) (UniProt P54760); test: Inhibition of EphB4 ACT labeling site in human A-375 cells at 0.05 uM by KiNativ Profiling analysis relative to control; format: cell-based
T2 sequence (whole entry): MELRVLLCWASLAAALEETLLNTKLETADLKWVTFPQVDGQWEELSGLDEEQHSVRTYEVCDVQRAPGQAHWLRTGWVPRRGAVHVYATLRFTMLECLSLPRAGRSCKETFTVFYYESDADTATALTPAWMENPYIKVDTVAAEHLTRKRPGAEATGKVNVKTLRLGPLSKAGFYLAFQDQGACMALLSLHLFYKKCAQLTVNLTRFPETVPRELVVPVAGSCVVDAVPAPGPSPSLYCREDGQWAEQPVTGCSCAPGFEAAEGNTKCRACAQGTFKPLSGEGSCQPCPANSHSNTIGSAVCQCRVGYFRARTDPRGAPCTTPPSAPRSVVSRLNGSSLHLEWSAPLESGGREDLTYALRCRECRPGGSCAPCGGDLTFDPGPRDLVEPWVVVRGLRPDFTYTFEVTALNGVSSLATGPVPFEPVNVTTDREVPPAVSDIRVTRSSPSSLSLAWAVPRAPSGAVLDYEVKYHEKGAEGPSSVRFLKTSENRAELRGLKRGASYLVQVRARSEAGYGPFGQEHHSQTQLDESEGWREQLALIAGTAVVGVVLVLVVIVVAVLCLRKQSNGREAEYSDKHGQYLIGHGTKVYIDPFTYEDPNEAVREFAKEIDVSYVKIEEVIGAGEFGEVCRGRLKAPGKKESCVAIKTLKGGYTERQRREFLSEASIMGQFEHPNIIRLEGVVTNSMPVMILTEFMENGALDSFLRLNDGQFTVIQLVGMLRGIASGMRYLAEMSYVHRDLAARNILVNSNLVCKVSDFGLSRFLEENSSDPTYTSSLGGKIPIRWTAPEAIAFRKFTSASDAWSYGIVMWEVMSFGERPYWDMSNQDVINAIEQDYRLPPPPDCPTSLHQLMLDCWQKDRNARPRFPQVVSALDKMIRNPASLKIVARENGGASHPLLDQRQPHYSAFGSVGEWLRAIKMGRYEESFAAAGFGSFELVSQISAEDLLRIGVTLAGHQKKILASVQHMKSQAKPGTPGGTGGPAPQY

[11] = Inhibition of p70S6K ATP Loop labeling site harbouring GGYGKVFQVR in human A-375 cells at 0.05 uM by KiNativ Profiling analysis relative to control; conditions: condition cancer

Chain of Serine/threonine-protein kinase WNK1 (Homo sapiens) (Q9H4A3 whole entry, looked up): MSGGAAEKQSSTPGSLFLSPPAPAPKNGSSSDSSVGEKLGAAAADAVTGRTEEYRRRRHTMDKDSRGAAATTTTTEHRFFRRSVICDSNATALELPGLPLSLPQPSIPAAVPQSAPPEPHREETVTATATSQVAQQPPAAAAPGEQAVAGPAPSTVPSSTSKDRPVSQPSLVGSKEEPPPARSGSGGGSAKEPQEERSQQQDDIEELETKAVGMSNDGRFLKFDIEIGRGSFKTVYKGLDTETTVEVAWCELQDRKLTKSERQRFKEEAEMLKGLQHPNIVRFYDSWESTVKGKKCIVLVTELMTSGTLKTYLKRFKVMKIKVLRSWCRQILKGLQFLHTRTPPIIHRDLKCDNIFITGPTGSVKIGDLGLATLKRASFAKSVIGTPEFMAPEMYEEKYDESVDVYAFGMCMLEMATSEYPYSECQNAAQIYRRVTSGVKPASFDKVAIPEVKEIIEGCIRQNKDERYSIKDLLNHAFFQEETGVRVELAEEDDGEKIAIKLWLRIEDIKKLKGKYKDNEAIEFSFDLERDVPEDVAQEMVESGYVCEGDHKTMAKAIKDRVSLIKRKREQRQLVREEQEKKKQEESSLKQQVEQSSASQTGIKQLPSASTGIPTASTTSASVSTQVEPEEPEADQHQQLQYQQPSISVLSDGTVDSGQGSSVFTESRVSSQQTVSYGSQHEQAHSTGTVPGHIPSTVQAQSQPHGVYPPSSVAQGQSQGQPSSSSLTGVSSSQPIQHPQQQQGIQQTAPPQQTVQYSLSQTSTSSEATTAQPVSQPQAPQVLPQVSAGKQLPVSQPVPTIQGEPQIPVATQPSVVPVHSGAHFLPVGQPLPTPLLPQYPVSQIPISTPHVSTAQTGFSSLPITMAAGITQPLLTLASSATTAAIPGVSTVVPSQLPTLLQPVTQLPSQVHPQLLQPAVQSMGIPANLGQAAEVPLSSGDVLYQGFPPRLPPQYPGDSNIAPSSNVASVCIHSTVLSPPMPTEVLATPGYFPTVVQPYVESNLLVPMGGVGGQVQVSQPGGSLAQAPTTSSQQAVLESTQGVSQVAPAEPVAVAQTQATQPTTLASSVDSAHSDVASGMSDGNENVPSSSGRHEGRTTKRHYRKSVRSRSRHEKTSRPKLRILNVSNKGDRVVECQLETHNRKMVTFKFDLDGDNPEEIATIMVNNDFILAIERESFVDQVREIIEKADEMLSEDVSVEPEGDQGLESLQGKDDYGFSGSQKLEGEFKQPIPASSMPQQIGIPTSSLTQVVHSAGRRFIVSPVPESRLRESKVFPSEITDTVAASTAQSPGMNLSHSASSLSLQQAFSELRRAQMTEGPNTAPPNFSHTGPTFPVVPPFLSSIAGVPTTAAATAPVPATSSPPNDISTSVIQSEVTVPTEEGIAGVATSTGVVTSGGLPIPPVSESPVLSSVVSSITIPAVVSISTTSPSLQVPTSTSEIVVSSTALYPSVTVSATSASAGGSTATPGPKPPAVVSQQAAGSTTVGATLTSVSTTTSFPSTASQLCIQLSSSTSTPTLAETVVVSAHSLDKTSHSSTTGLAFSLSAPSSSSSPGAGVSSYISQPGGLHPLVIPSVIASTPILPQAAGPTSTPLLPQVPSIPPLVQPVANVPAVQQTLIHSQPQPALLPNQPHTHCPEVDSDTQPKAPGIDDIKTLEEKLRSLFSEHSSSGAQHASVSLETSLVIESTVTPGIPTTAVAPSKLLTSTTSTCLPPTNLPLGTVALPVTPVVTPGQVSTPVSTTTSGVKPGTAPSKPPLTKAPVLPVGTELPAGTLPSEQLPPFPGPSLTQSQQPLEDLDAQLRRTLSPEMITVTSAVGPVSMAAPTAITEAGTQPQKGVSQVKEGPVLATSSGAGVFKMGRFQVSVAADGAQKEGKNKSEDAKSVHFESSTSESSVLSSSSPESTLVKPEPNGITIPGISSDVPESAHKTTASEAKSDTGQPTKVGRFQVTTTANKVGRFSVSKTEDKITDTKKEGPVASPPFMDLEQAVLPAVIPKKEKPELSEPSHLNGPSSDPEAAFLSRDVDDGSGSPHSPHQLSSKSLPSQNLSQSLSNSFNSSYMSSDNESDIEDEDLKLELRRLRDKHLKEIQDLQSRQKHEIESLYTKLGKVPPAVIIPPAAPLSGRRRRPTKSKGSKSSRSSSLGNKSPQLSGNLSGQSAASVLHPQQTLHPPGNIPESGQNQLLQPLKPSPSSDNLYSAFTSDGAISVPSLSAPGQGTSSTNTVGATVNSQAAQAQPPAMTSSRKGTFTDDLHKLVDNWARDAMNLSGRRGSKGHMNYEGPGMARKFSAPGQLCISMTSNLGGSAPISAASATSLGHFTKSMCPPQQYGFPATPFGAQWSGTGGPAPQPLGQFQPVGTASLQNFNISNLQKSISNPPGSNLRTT
Chain of Phosphatidylinositol 3-kinase catalytic subunit type 3 (Homo sapiens) (Q8NEB9 whole entry): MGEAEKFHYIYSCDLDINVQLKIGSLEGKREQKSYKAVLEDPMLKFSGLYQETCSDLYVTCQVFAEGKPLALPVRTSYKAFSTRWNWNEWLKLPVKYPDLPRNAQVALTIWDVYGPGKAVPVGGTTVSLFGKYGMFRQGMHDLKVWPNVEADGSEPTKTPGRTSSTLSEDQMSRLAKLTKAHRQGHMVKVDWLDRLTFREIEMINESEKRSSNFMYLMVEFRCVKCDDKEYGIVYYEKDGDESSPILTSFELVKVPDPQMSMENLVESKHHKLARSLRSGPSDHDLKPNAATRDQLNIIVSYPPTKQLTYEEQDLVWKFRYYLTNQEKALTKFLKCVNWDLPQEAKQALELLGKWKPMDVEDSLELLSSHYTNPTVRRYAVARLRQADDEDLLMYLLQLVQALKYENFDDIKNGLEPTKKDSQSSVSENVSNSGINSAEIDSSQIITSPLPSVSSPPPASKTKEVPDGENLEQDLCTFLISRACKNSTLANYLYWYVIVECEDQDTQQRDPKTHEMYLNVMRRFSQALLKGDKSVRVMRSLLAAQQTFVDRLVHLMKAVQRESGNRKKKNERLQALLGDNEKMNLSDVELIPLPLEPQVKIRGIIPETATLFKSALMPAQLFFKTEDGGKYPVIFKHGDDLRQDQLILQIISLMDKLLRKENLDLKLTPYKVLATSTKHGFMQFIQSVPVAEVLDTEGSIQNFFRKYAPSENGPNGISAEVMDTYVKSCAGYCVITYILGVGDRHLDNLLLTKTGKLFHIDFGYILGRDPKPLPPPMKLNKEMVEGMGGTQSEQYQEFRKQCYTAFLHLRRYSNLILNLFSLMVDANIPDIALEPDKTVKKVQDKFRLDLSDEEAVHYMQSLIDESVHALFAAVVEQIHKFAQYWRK
Chain of Calcium/calmodulin-dependent protein kinase type 1 (Homo sapiens) (Q14012 whole entry, looked up): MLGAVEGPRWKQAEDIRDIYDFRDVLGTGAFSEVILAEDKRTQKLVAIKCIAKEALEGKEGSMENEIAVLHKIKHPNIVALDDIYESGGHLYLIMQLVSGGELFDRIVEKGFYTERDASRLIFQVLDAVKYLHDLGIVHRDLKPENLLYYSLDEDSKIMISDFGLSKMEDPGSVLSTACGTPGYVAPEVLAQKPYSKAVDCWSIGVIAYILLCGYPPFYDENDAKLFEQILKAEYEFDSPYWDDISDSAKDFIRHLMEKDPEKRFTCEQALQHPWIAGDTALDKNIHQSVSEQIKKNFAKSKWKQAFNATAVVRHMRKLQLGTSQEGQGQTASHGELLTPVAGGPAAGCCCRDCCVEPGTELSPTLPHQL
Chain of Proto-oncogene tyrosine-protein kinase Src (P12931 2-536 limits assumed): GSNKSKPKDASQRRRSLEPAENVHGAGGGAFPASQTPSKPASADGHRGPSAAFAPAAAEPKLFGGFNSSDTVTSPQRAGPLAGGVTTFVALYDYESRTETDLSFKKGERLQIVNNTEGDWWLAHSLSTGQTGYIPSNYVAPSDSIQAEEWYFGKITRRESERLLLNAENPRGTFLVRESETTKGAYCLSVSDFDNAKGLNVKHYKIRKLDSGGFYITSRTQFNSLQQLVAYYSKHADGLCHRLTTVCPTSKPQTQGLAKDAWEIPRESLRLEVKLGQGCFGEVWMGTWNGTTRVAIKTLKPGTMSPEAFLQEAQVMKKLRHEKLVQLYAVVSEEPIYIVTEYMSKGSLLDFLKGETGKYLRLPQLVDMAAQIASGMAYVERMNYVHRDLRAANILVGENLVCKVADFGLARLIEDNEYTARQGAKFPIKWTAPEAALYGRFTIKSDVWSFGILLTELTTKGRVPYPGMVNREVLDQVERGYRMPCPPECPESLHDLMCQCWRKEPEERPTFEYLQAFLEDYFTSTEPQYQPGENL
Chain of Ribosomal protein S6 kinase alpha-3 (Homo sapiens) (P51812 whole entry, the tested form may be a part): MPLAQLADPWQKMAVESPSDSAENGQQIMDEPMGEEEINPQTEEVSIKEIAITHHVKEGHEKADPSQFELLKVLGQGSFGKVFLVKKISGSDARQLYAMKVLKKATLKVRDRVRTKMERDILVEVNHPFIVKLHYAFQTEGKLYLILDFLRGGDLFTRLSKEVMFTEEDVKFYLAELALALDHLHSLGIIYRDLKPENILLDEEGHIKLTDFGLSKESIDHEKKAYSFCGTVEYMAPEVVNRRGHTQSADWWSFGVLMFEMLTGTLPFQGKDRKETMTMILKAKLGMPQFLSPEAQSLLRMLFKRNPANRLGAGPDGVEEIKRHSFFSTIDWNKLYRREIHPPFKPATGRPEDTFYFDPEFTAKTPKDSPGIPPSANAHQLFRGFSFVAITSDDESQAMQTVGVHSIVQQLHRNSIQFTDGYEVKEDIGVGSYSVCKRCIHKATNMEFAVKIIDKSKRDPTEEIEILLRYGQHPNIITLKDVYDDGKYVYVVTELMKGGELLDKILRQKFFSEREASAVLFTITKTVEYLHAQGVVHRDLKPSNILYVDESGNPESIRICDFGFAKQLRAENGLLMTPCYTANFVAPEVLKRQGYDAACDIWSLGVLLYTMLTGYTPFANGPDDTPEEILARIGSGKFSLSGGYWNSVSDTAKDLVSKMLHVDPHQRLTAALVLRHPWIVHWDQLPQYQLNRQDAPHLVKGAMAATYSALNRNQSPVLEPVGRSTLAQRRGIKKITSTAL

Compound	inhibition [1]	inhibition [2]	inhibition [3]	inhibition [4]	inhibition [5]	inhibition [6]	inhibition [7]	inhibition [8]	inhibition [9]	inhibition [10]	inhibition at 0.05 µM [11]
CCN1CCN(Cc2ccc(NC(=O)c3ccc(C)c(/C=C/c4cnc5[nH]ccc5c4OC)c3)cc2C(F)(F)F)CC1	> 92%	31.9%	17.6%	33.3%	12.2%	0.2%	51.6%	7.9%	13.3%	33.4%	-14.4%
CCN1CCN(Cc2ccc(NC(=O)c3ccc(C)c(Oc4ccnc5[nH]ccc45)c3)cc2C(F)(F)F)CC1	> 92%	91.8%	37.3%	0.4%	5.1%	11.4%	36.8%	-3%	16.2%	3.4%	18.9%
